In ChEMBL document CHEMBL1143104, “Identification and characterization of pyrrolidine diastereoisomers as potent functional agonists and antagonists of the human melanocortin-4 receptor” (Bioorg Med Chem Lett, 2008):
pEC50, pKi: −log10 of the molar value. Blank lines part the entries; values can stand above or below the molecule they belong to.

Key:
Melanocortin receptor 4 [1] = target: T1, Melanocortin receptor 4 (Homo sapiens, UniProt P32245); experiment: Displacement of [125I]NDP-MSH from human MC4 receptor expressed in HEK293 cells; format: cell-based
T1 sequence (P32245 whole entry): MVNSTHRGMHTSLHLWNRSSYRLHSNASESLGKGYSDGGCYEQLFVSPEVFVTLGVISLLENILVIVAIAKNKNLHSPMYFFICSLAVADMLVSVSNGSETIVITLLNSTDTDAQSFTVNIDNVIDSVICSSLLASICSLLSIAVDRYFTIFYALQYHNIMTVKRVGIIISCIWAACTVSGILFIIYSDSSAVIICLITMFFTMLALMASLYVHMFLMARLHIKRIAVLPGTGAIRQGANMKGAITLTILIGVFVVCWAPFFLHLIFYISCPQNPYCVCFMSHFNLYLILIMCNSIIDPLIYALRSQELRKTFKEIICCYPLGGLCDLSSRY
Procedure, shortened: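 HEK293 cells expressing human MC4R, radioligand competition binding with [125I]-NDP-MSH. Ki values are the average of two or more independent measurements.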

Melanocortin receptor 4 [2] = target: T1, Melanocortin receptor 4; experiment: Agonist activity at human MC4 receptor expressed in CHO cells assessed as accumulation of cAMP production; format: functional, cell-based
Procedure, shortened: (§1)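 CHO cells transfected with human MC4R were stimulated by compound and accumulated cAMP was measured by ELISA. Intrinsic activity is expressed relative to α-MSH. Representative experiments were run 2–8 times.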

Melanocortin receptor 4 [3] = target: T1, Melanocortin receptor 4; experiment: Intrinsic activity at human MC4 receptor expressed in CHO cells assessed as accumulation of cAMP production relative to alphaMSH; format: functional, cell-based; procedure, shortened: as §1

SMILES: Cc1ccc(N2CCN(C(=O)[C@@H]3CN(C4CCOCC4)C[C@H]3c3ccc(Cl)cc3)CC2)c([C@@H](NC(=O)CN)C(C)C)c1
pKi (Melanocortin receptor 4 [1]): 8.70 | pEC50 (Melanocortin receptor 4 [2]): 8.04 | Intrinsic activity (Melanocortin receptor 4 [3]): 114%

SMILES: CC(C)[C@H](NC(=O)CCN(C)C)c1cccc(F)c1N1CCN(C(=O)[C@@H]2CN(C(C)C)C[C@H]2c2cc(F)c(F)c(F)c2)CC1
pKi (Melanocortin receptor 4 [1]): 6.60

SMILES: CC(=O)N1C[C@@H](C(=O)N2CCN(c3ccc(C)cc3[C@@H](NC(=O)CCN(C)C)C(C)C)CC2)[C@H](c2ccc(Cl)cc2)C1
pKi (Melanocortin receptor 4 [1]): 8.12 | pEC50 (Melanocortin receptor 4 [2]): 7.36 | Intrinsic activity (Melanocortin receptor 4 [3]): 100%

SMILES: CC(C)[C@H](NC(=O)CCN(C)C)c1cccc(F)c1N1CCN(C(=O)[C@@H]2CN(C(C)C)C[C@H]2c2cc(F)ccc2F)CC1
pKi (Melanocortin receptor 4 [1]): 5.69

SMILES: Cc1ccc(N2CCN(C(=O)[C@@H]3CN(C4CCOCC4)C[C@H]3c3ccc(Cl)cc3)CC2)c([C@@H](NC(=O)CCN(C)C)C(C)C)c1 (stereo in doubt; 13b) [listing 1 of 2 here]
pKi (Melanocortin receptor 4 [1]): 8.85 | pEC50 (Melanocortin receptor 4 [2]): 8.00

SMILES: CC(C)[C@H](NC(=O)CCN(C)C)c1cccc(F)c1N1CCN(C(=O)[C@@H]2CN(C(C)C)C[C@H]2c2cc(F)cc(F)c2)CC1
pKi (Melanocortin receptor 4 [1]): 5.11

SMILES: Cc1ccc(N2CCN(C(=O)[C@@H]3CNC[C@H]3c3ccc(Cl)cc3)CC2)c([C@@H](NC(=O)CCN(C)C)C(C)C)c1
pKi (Melanocortin receptor 4 [1]): 8.14 | pEC50 (Melanocortin receptor 4 [2]): 7.10 | Intrinsic activity (Melanocortin receptor 4 [3]): 72%

SMILES: Cc1ccc(N2CCN(C(=O)[C@@H]3CN(C4CCOCC4)C[C@H]3c3ccc(Cl)cc3)CC2)c([C@@H](NC(=O)CCN(C)C)C(C)C)c1 (stereo in doubt; 13b) [listing 2 of 2 here]
Intrinsic activity (Melanocortin receptor 4 [3]): 121%

SMILES: Cc1ccc(N2CCN(C(=O)[C@H]3CN(C(C)C)C[C@H]3c3ccc(Cl)cc3)CC2)c([C@@H](NC(=O)CCN(C)C)C(C)C)c1
pKi (Melanocortin receptor 4 [1]): 7.05

SMILES: Cc1ccc(N2CCN(C(=O)[C@@H]3CN(C4CCOCC4)C[C@H]3c3ccc(Cl)cc3)CC2)c([C@@H](NC(=O)[C@H](C)N)C(C)C)c1
pKi (Melanocortin receptor 4 [1]): 9.00 | pEC50 (Melanocortin receptor 4 [2]): 8.28 | Intrinsic activity (Melanocortin receptor 4 [3]): 38%

Further lines, results first:

pKi (Melanocortin receptor 4 [1]): 6.33
SMILES: Cc1cccc([C@@H]2CN(C(C)C)C[C@H]2C(=O)N2CCN(c3c(F)cccc3[C@@H](NC(=O)CCN(C)C)C(C)C)CC2)c1

pKi (Melanocortin receptor 4 [1]): 6.59 | pEC50 (Melanocortin receptor 4 [2]): 6.39 | Intrinsic activity (Melanocortin receptor 4 [3]): 78%
SMILES: CC(C)[C@H](NC(=O)CCN(C)C)c1cccc(F)c1N1CCN(C(=O)[C@@H]2CN(C(C)C)C[C@H]2c2ccc(F)c(Cl)c2)CC1

pKi (Melanocortin receptor 4 [1]): 6.07
SMILES: CC(C)[C@H](NC(=O)CCN(C)C)c1cccc(F)c1N1CCN(C(=O)[C@@H]2CN(C(C)C)C[C@H]2c2ccoc2)CC1

pKi (Melanocortin receptor 4 [1]): 6.25
SMILES: CC(C)[C@H](NC(=O)CCN(C)C)c1cccc(F)c1N1CCN(C(=O)[C@@H]2CN(C(C)C)C[C@H]2c2cccc(F)c2)CC1

pKi (Melanocortin receptor 4 [1]): 5.43
SMILES: COc1cccc([C@@H]2CN(C(C)C)C[C@H]2C(=O)N2CCN(c3c(F)cccc3[C@@H](NC(=O)CCN(C)C)C(C)C)CC2)c1

pKi (Melanocortin receptor 4 [1]): 6.43
SMILES: CC(C)[C@H](NC(=O)CCN(C)C)c1cccc(F)c1N1CCN(C(=O)[C@@H]2CN(C(C)C)C[C@H]2c2cccc(Cl)c2)CC1
